Assay results taken from PubChem BioAssay AID463079 (The Scripps Research Institute Molecular Screening Center, 2010).
About 2,000 (0.61%) of roughly 330,000 compounds were called active.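 The calls were made as follows: active = inhibition above that plate's mean sample inhibition plus 3 SD (cut at about 26% in these data); inactive = the rest.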 For the sample, actives were picked, then their nearest neighbours and some compounds at random.

Assay: nonselective Gq signaling inhibition in CHO cells – cell-based, fluorescence, Fluo-8 calcium dye, counter-screen for OX1R antagonist project, primary screen (AID 463079);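 also: 0% = ATP-challenged DMSO wells and 100% = DMSO wells without ATP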
Settings: parental CHO-K1, ATP-induced calcium, Fluo-8 fluorescence; at 5.6 µM; active compounds read high
Procedure, shortened: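 Material: parental CHO cells / Compound: single nominal dose of 5.6 µM per compound / Signal: Fluo-8 fluorescence / Replicates: singlicate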
With CCC(=O)Nc1ccc(-c2ccc(N3CCCCC3)nn2)cc1 the inhibition was -16% (inactive).
With COc1cc(C(=O)NCc2nnc(SCC(=O)c3ccc(Cl)cc3)o2)cc(OC)c1OC the inhibition was -35.5% (inactive).
For CCC(C(=O)OCC(=O)Nc1ccc(C(=O)Nc2ccc(OC)cc2)cc1)c1ccccc1 (configuration not stated), the inhibition was 2.63% (inactive).
In the case of Cc1ccc(C(=O)OC2CCCN(C)C2)cc1 (configuration not stated), the inhibition is reported as -15% (inactive).
In the case of COc1cccc(-c2coc3cc4oc(=O)c(CC(=O)O)c(C)c4cc23)c1, the inhibition is reported as 1.98% (inactive).
With c1ccc2c(c1)OCC(CNc1ncnc3nc[nH]c13)O2 (configuration not stated) the inhibition was 76% (active).
For C=CCSc1nnc(NC(=O)c2ccc(NC(C)=O)cc2)s1, the inhibition was -14.6% (inactive).
With Cc1cc(C(=O)NC2CCCc3c2cnn3-c2cccc(C)c2C)c(C)o1 (configuration not stated) the inhibition was 2.39% (inactive).
For CC1(C)C=Cc2c(ccc3c2OC[C@@H](c2ccc(O)cc2O)C3)O1, the inhibition was 94.3% (active).
For CCOC(=O)C1=CN(Cc2ccc(Br)cc2)S(=O)(=O)N(C)C1C (configuration not stated), the inhibition was -13.1% (inactive).
With Cc1ccc(OCc2cc(C(=O)N(C)CCc3ccccc3)no2)cc1C the inhibition was -11.5% (inactive).
For N#Cc1ccc(Oc2ccc(C(F)(F)F)cc2NC(=O)c2ccc(F)cc2)cc1, the inhibition was -13.8% (inactive).
With CN(C)c1ccc(C=C2C(=O)OC3(CCCC3)OC2=O)cc1 the inhibition was -4.66% (inactive).
With COC(=O)c1cc(Oc2ccc(S(=O)(=O)N3CCOCC3)cc2[N+](=O)[O-])cc(C(=O)OC)c1 the inhibition was -3.52% (inactive).
In the case of COc1ccc(CCNC(=O)CN(C)S(=O)(=O)c2ccc3nc(C)sc3c2)cc1OC, the inhibition is reported as -5.92% (inactive).
With CSc1nsc(NC(=O)Nc2ccccc2)n1 the inhibition was 18.8% (inactive).
With CC#CC[N+](C)(C)CCCCCC the inhibition was -6.39% (inactive).
For COc1ccc(-n2c(C)cc(C(=O)CSc3nnc(-c4cccs4)o3)c2C)cc1, the inhibition was 40.8% (active).
For CC(=O)c1c(C)[nH]c(C(=O)COC(=O)c2cccs2)c1C, the inhibition was -6.37% (inactive).
With Cc1ccc(S(=O)(=O)NC(C(=O)N2CCOCCOCCOCCOCC2)c2ccccc2)cc1 (configuration not stated) the inhibition was -9.77% (inactive).
In the case of COc1ccc(-c2noc(C(C)NS(=O)(=O)c3ccc(NC(C)=O)cc3)n2)cc1 (configuration not stated), the inhibition is reported as -2.83% (inactive).
For CN(C)CCN(Cc1ccccc1)S(=O)(=O)c1csc(C(N)=O)c1, the inhibition was -12.9% (inactive).
For Cn1c(Cc2cccc3ccccc23)nnc1SCC(=O)N1CCN(c2cccc(Cl)c2)CC1, the inhibition was -6.75% (inactive).
With O=C(CSc1nc(-c2ccccc2)cs1)Nc1cccc([N+](=O)[O-])c1 the inhibition was -15.2% (inactive).
In the case of COc1ccc(S(=O)(=O)N2CCOCC2)cc1NC(=O)COc1ccccc1, the inhibition is reported as -8.66% (inactive).
For O=C(N/C(=C\c1ccc(F)cc1)C(=O)N1CCCCCC1)c1ccccc1, the inhibition was -14% (inactive).
In the case of CCCC(C)C(=O)OCC(=O)Nc1c(Br)cc(C)cc1Br (configuration not stated), the inhibition is reported as -8.47% (inactive).
With O=S(=O)(NC1CC2CCC1C2)c1ccc(Cl)cc1 (configuration not stated) the inhibition was -7.07% (inactive).
In the case of CSc1ccc(S(=O)(=O)NCC(=O)OCC(=O)NC2(C#N)CCCCC2)cc1[N+](=O)[O-], the inhibition is reported as -8.63% (inactive).
With COc1ccc(C(=O)Nc2cc(S(=O)(=O)N3CCCC3)ccc2Cl)cc1 the inhibition was -15.8% (inactive).
For CC(C)(C)n1cnnc1Sc1ccc([N+](=O)[O-])cn1, the inhibition was -10.8% (inactive).
In the case of CCCCCCCNC(=O)C1(CC2CC(c3cccc(Br)c3)=NO2)CCN(C(=O)c2cc(OCC)c(OCC)c(OCC)c2)CC1 (configuration not stated), the inhibition is reported as -43.7% (inactive).
For COc1ccc(NS(=O)(=O)c2ccc(NC(=O)c3ccc(N(C)S(C)(=O)=O)cc3)cc2)cc1, the inhibition was 31.2% (active).
With CCOC(=O)C1CCN(Cc2c(C(=O)N3CCOCC3)nc3c(C)cccn23)CC1 the inhibition was -3.54% (inactive).
In the case of O=C(CSc1ncn[nH]1)Nc1nsc(-c2ccccc2)n1, the inhibition is reported as 0.25% (inactive).
For COc1ccc(N2CCN(c3ccc([N+](=O)[O-])cc3Cl)CC2)cc1, the inhibition was 12% (inactive).
In the case of COc1ccc(N2CCN(C(=O)CCc3nc(-c4ccc(C)cc4)no3)CC2)cc1, the inhibition is reported as -13.6% (inactive).
In the case of CC[n+]1cc(C)ccc1/C=C/c1ccc(N(C)C)cc1, the inhibition is reported as 51.9% (active).
For Cc1nc2ccccc2cc1OCc1ccc(F)cc1, the inhibition was 54.1% (active).
In the case of Cc1nc2ccccc2c(=O)n1NC(=O)c1ccccc1, the inhibition is reported as -3.13% (inactive).
With COc1cc(OC)cc(C(=O)N[C@H](C(=O)OCC(=O)NC(C)c2ccccc2)C(C)C)c1 (some centres not stated) the inhibition was 41.6% (active).
In the case of COc1ccc(-c2noc(CCC(=O)N3CCN(c4cccc(C)c4)CC3)n2)cc1, the inhibition is reported as -7.6% (inactive).
For CCN1CCN(c2ccc(NC(=O)c3cnccn3)cc2)CC1, the inhibition was -2.98% (inactive).
For O=S(N1CCCCCC1)C12CC3CC(CC(C3)C1)C2 (configuration not stated), the inhibition was -6.89% (inactive).
In the case of CCN(CC)S(=O)(=O)c1ccc(N(C)Cc2cccc(OC)c2OC)nc1, the inhibition is reported as 28.5% (inactive).
In the case of CC1(C)C2CC[C@]3(C)C(CC=C4[C@@H]5C[C@@](C)(CO)CC[C@]5(C(=O)O)CC[C@]43C)[C@@]2(C)CC[C@@H]1O (some centres not stated), the inhibition is reported as -1.46% (inactive).
In the case of CCOC(=O)c1c(C)[nH]c(C(=O)COc2ccc3c(c2)OCO3)c1C, the inhibition is reported as 39.2% (active).
In the case of C[C@H](NC(=O)OC(C)(C)C)c1nnc(SCC(=O)Nc2ccc(Br)cc2)o1, the inhibition is reported as -14.8% (inactive).
With Oc1oc(-c2ccccc2Br)nc1/C=N/c1ccccn1 the inhibition was 1.24% (inactive).
For Cc1ccc(S(=O)(=O)N2[C@@H](c3cccc(Cl)c3)C(C(=O)O)=CC[C@H]2c2ccc(Cl)c(Cl)c2)cc1, the inhibition was 36.9% (active).
In the case of Cc1cc(Cl)c2oc(C(=O)N(C)C(C)c3ccccn3)c(C)c2c1 (configuration not stated), the inhibition is reported as -25.6% (inactive).
For O=C(O)CSc1c2c(nc3cc(C(=O)Nc4cccc(C(F)(F)F)c4)ccc13)CCCC2, the inhibition was -7.81% (inactive).
For CC(=O)Oc1ccccc1C(=O)Nc1ncc([N+](=O)[O-])s1, the inhibition was 39% (active).
In the case of O=C(Nc1cccc(F)c1)N1C2CCC1CC(O)(c1cccnc1)C2 (configuration not stated), the inhibition is reported as -8.22% (inactive).
In the case of COc1cc(C(=O)NCCOC(=O)c2cccc(N(C)C)c2)cc(OC)c1OC, the inhibition is reported as -13.3% (inactive).
For CC(=O)c1c(C)oc2ccc(NS(=O)(=O)c3ccccc3)cc12, the inhibition was -0.19% (inactive).
For Cc1nc(-c2ccc(Cl)cc2)sc1C(=O)CBr, the inhibition was 16.1% (inactive).
